# How the values were obtained:
# DOR = DOR (Mus musculus, UniProt P32300); assay: Radioligand competition binding assay, DOR
# mice = assay: Warm-water tail immersion assay; format: in vivo, mouse; conditions: for Antinociception effect (% MPE): 10 mg/kg s.c., 56 °C
# Outline: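 Male Swiss-Webster mice (23–35 g, 7–8 weeks), n = 5 per group. Single test-compound dose of 10 mg/kg given subcutaneously at time 0. Tail-flick latency measured in water at 56 ± 0.1 °C. Saline served as negative control and morphine as positive control. Response expressed as % maximum possible effect, reported as mean ± SD.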
# MOR = MOR (Mus musculus, UniProt P42866); assay: Radioligand competition binding assay, MOR; conditions: for Selectivity δ/μ: ratio of Ki values DOR/MOR; for Selectivity κ/μ: ratio of Ki values KOR/MOR
# Chain of MOR (P42866 whole entry): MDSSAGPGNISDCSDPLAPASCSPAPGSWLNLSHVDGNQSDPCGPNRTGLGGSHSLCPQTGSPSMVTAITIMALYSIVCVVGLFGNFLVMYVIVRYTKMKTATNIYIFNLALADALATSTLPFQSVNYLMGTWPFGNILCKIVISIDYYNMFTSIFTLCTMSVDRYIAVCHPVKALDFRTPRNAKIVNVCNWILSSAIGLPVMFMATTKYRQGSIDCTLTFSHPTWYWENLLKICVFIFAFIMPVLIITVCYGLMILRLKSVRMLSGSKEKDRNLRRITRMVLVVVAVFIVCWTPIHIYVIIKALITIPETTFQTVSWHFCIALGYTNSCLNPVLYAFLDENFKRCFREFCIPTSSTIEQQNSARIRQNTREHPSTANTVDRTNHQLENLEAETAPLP
# Chain of DOR (P32300 whole entry): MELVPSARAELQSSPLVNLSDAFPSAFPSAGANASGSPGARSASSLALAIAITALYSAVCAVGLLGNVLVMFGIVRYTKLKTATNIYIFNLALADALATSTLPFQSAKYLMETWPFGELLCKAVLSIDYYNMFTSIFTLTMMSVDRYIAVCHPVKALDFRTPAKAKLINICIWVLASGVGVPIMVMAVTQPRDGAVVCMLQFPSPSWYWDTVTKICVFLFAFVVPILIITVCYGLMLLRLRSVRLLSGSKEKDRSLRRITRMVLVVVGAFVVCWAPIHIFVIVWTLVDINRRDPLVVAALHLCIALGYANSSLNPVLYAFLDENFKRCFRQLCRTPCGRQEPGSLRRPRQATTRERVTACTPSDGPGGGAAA
compound,measurement,setting,value
"O=C(N[C@@H]1CC[C@@]2(O)[C@H]3Cc4ccc(O)c5c4[C@@]2(CCN3CC2CC2)[C@H]1O5)c1cccc2cc(Br)[nH]c12 [Compound 1, 17-Cyclopropylmethyl-3,14β-dihydroxy-4,5α-epoxy-6β-(2-bromo-indole-7-carboxamido)morphinan]",Ki,DOR,3.04 ± 0.27 nM
"O=C(N[C@@H]1CC[C@@]2(O)[C@H]3Cc4ccc(O)c5c4[C@@]2(CCN3CC2CC2)[C@H]1O5)c1cccc2cc(Cl)[nH]c12 [Compound 2, 17-Cyclopropylmethyl-3,14β-dihydroxy-4,5α-epoxy-6β-(2-chloro-indole-7-carboxamido)morphinan]",Ki,DOR,2.42 ± 0.44 nM
"N#Cc1cc2cccc(C(=O)N[C@@H]3CC[C@@]4(O)[C@H]5Cc6ccc(O)c7c6[C@@]4(CCN5CC4CC4)[C@H]3O7)c2[nH]1 [Compound 3, 17-Cyclopropylmethyl-3,14β-dihydroxy-4,5α-epoxy-6β-(2-cyano-indole-7-carboxamido)morphinan]",Ki,DOR,12 ± 0.62 nM
"Cc1cc2cccc(C(=O)N[C@@H]3CC[C@@]4(O)[C@H]5Cc6ccc(O)c7c6[C@@]4(CCN5CC4CC4)[C@H]3O7)c2[nH]1 [Compound 4, 17-Cyclopropylmethyl-3,14β-dihydroxy-4,5α-epoxy-6β-(2-methyl-indole-7-carboxamido)morphinan]",Ki,DOR,15.9 ± 0.38 nM
"O=C(N[C@@H]1CC[C@@]2(O)[C@H]3Cc4ccc(O)c5c4[C@@]2(CCN3CC2CC2)[C@H]1O5)c1cccc2cc(-c3ccccc3)[nH]c12 [Compound 5, 17-Cyclopropylmethyl-3,14β-dihydroxy-4,5α-epoxy-6β-(2-phenyl-indole-7-carboxamido)morphinan]",Ki,DOR,23.8 ± 3.96 nM
"O=C(N[C@@H]1CC[C@@]2(O)[C@H]3Cc4ccc(O)c5c4[C@@]2(CCN3CC2CC2)[C@H]1O5)c1cccc2c(Br)c[nH]c12 [Compound 6, 17-Cyclopropylmethyl-3,14β-dihydroxy-4,5α-epoxy-6β-(3-bromo-indole-7-carboxamido)morphinan]",Ki,DOR,11.6 ± 2.68 nM
"N#Cc1c[nH]c2c(C(=O)N[C@@H]3CC[C@@]4(O)[C@H]5Cc6ccc(O)c7c6[C@@]4(CCN5CC4CC4)[C@H]3O7)cccc12 [Compound 8, 17-Cyclopropylmethyl-3,14β-dihydroxy-4,5α-epoxy-6β-(3-cyano-indole-7-carboxamido)morphinan]",Ki,DOR,25.4 ± 3.39 nM
"O=C(N[C@@H]1CC[C@@]2(O)[C@H]3Cc4ccc(O)c5c4[C@@]2(CCN3CC2CC2)[C@H]1O5)c1cccc2c([N+](=O)[O-])c[nH]c12 [Compound 9, 17-Cyclopropylmethyl-3,14β-dihydroxy-4,5α-epoxy-6β-(3-nitro-indole-7-carboxamido)morphinan]",Ki,DOR,25.6 ± 8.06 nM
same,Antinociception effect (% MPE),mice,noticeable antinociception
"Cl.O=Cc1c[nH]c2c(C(=O)N[C@@H]3CC[C@@]4(O)[C@H]5Cc6ccc(O)c7c6[C@@]4(CCN5CC4CC4)[C@H]3O7)cccc12 [Compound 10, 17-Cyclopropylmethyl-3,14β-dihydroxy-4,5α-epoxy-6β-(3-formyl-indole-7-carboxamido)morphinan]",Selectivity δ/μ,MOR,35.1
"CC(=O)Nc1c[nH]c2c(C(=O)N[C@@H]3CC[C@@]4(O)[C@H]5Cc6ccc(O)c7c6[C@@]4(CCN5CC4CC4)[C@H]3O7)cccc12 [Compound 12, 17-Cyclopropylmethyl-3,14β-dihydroxy-4,5α-epoxy-6β-(3-acet-amido-indole-7-carboxamido)morphinan]",Ki,DOR,31 ± 4.96 nM
"Cc1c[nH]c2c(C(=O)N[C@@H]3CC[C@@]4(O)[C@H]5Cc6ccc(O)c7c6[C@@]4(CCN5CC4CC4)[C@H]3O7)cccc12 [Compound 13, 17-Cyclopropylmethyl-3,14β-dihydroxy-4,5α-epoxy-6β-(3-methyl-indole-7-carboxamido)morphinan]",Ki,DOR,27.9 ± 5.93 nM
same,Selectivity δ/μ,MOR,61.3
same,Selectivity κ/μ,MOR,2.2
same,Antinociception effect (% MPE),mice,noticeable antinociception
"CC(C)c1c[nH]c2c(C(=O)N[C@@H]3CC[C@@]4(O)[C@H]5Cc6ccc(O)c7c6[C@@]4(CCN5CC4CC4)[C@H]3O7)cccc12 [Compound 14, 17-Cyclopropylmethyl-3,14β-dihydroxy-4,5α-epoxy-6β-(3-iso-propyl-indole-7-carboxamido)morphinan]",Ki,DOR,19.8 ± 2.72 nM
"O=C(N[C@@H]1CC[C@@]2(O)[C@H]3Cc4ccc(O)c5c4[C@@]2(CCN3CC2CC2)[C@H]1O5)c1cccc2c(C3CCCCC3)c[nH]c12 [Compound 16, 17-Cyclopropylmethyl-3,14β-dihydroxy-4,5α-epoxy-6β-(3-cyclo-hexyl-indole-7-carboxamido)morphinan]",Ki,DOR,64 ± 1.99 nM
"O=C(N[C@@H]1CC[C@@]2(O)[C@H]3Cc4ccc(O)c5c4[C@@]2(CCN3CC2CC2)[C@H]1O5)c1cccc2c(-c3ccccc3)c[nH]c12 [Compound 17, 17-Cyclopropylmethyl-3,14β-dihydroxy-4,5α-epoxy-6β-(3-phenyl-indole-7-carboxamido)morphinan]",Ki,DOR,49.3 ± 10.1 nM
"O=C(N[C@H]1CC[C@@]2(O)[C@H]3Cc4ccc(O)c5c4[C@@]2(CCN3CC2CC2)[C@H]1O5)c1cccc2cc(Cl)[nH]c12 [Compound 19, 17-Cyclopropylmethyl-3,14β-dihydroxy-4,5α-epoxy-6α-(2-chloro-indole-7-carboxamido)morphinan]",Ki,DOR,1.82 ± 0.06 nM
"N#Cc1cc2cccc(C(=O)N[C@H]3CC[C@@]4(O)[C@H]5Cc6ccc(O)c7c6[C@@]4(CCN5CC4CC4)[C@H]3O7)c2[nH]1 [Compound 20, 17-Cyclopropylmethyl-3,14β-dihydroxy-4,5α-epoxy-6α-(2-cyano-indole-7-carboxamido)morphinan]",Ki,DOR,10.7 ± 0.93 nM
same,Selectivity δ/μ,MOR,12.2
"O=C(N[C@H]1CC[C@@]2(O)[C@H]3Cc4ccc(O)c5c4[C@@]2(CCN3CC2CC2)[C@H]1O5)c1cccc2cc(-c3ccccc3)[nH]c12 [Compound 22, 17-Cyclopropylmethyl-3,14β-dihydroxy-4,5α-epoxy-6α-(2-phenyl-indole-7-carboxamido)morphinan]",Ki,DOR,5.36 ± 1 nM
same,Selectivity δ/μ,MOR,2.2
"O=C(N[C@H]1CC[C@@]2(O)[C@H]3Cc4ccc(O)c5c4[C@@]2(CCN3CC2CC2)[C@H]1O5)c1cccc2c(Br)c[nH]c12 [Compound 23, 17-Cyclopropylmethyl-3,14β-dihydroxy-4,5α-epoxy-6α-(3-bromo-indole-7-carboxamido)morphinan]",Ki,DOR,19.2 ± 3.99 nM
"O=C(N[C@H]1CC[C@@]2(O)[C@H]3Cc4ccc(O)c5c4[C@@]2(CCN3CC2CC2)[C@H]1O5)c1cccc2c(Cl)c[nH]c12 [Compound 24, 17-Cyclopropylmethyl-3,14β-dihydroxy-4,5α-epoxy-6α-(3-chloro-indole-7-carboxamido)morphinan]",Ki,DOR,37.1 ± 9.46 nM
"N#Cc1c[nH]c2c(C(=O)N[C@H]3CC[C@@]4(O)[C@H]5Cc6ccc(O)c7c6[C@@]4(CCN5CC4CC4)[C@H]3O7)cccc12 [Compound 25, 17-Cyclopropylmethyl-3,14β-dihydroxy-4,5α-epoxy-6α-(3-cyano-indole-7-carboxamido)morphinan]",Ki,DOR,12.2 ± 2.2 nM
same,Selectivity κ/μ,MOR,6.3
"O=C(N[C@H]1CC[C@@]2(O)[C@H]3Cc4ccc(O)c5c4[C@@]2(CCN3CC2CC2)[C@H]1O5)c1cccc2c([N+](=O)[O-])c[nH]c12 [Compound 26, 17-Cyclopropylmethyl-3,14β-dihydroxy-4,5α-epoxy-6α-(3-nitro-indole-7-carboxamido)morphinan]",Ki,DOR,21.6 ± 2.57 nM
same,Selectivity δ/μ,MOR,20.3
same,Selectivity κ/μ,MOR,9.2
"O=Cc1c[nH]c2c(C(=O)N[C@H]3CC[C@@]4(O)[C@H]5Cc6ccc(O)c7c6[C@@]4(CCN5CC4CC4)[C@H]3O7)cccc12 [Compound 27, 17-Cyclopropylmethyl-3,14β-dihydroxy-4,5α-epoxy-6α-(3-formyl-indole-7-carboxamido)morphinan]",Ki,DOR,11.9 ± 1.91 nM
"CC(=O)Nc1c[nH]c2c(C(=O)N[C@H]3CC[C@@]4(O)[C@H]5Cc6ccc(O)c7c6[C@@]4(CCN5CC4CC4)[C@H]3O7)cccc12 [Compound 29, 17-Cyclopropylmethyl-3,14β-dihydroxy-4,5α-epoxy-6α-(3-acet-amido-indole-7-carboxamido)morphinan]",Ki,DOR,5.19 ± 0.35 nM
"Cc1c[nH]c2c(C(=O)N[C@H]3CC[C@@]4(O)[C@H]5Cc6ccc(O)c7c6[C@@]4(CCN5CC4CC4)[C@H]3O7)cccc12 [Compound 30, 17-Cyclopropylmethyl-3,14β-dihydroxy-4,5α-epoxy-6α-(3-methyl-indole-7-carboxamido)morphinan]",Ki,DOR,13.8 ± 4.02 nM
same,Blockage of the morphine-mediated antinociception,mice; 10 mg/kg s.c. in the presence of morphine (10 mg/kg),different degrees of inhibition of morphine’s antinociceptive effect
"CC(C)c1c[nH]c2c(C(=O)N[C@H]3CC[C@@]4(O)[C@H]5Cc6ccc(O)c7c6[C@@]4(CCN5CC4CC4)[C@H]3O7)cccc12 [Compound 31, 17-Cyclopropylmethyl-3,14β-dihydroxy-4,5α-epoxy-6α-(3-iso-propyl-indole-7-carboxamido)morphinan]",Ki,DOR,25.9 ± 5.69 nM
"O=C(N[C@H]1CC[C@@]2(O)[C@H]3Cc4ccc(O)c5c4[C@@]2(CCN3CC2CC2)[C@H]1O5)c1cccc2c(C3CCCC3)c[nH]c12 [Compound 32, 17-Cyclopropylmethyl-3,14β-dihydroxy-4,5α-epoxy-6α-(3-cyclo-pentyl-indole-7-carboxamido)morphinan]",Ki,DOR,28.2 ± 5.4 nM
"O=C(N[C@H]1CC[C@@]2(O)[C@H]3Cc4ccc(O)c5c4[C@@]2(CCN3CC2CC2)[C@H]1O5)c1cccc2c(C3CCCCC3)c[nH]c12 [Compound 33, 17-Cyclopropylmethyl-3,14β-dihydroxy-4,5α-epoxy-6α-(3-cyclo-hexyl-indole-7-carboxamido)morphinan]",Ki,DOR,18.6 ± 7.24 nM
"O=C(N[C@H]1CC[C@@]2(O)[C@H]3Cc4ccc(O)c5c4[C@@]2(CCN3CC2CC2)[C@H]1O5)c1cccc2c(-c3ccccc3)c[nH]c12 [Compound 34, 17-Cyclopropylmethyl-3,14β-dihydroxy-4,5α-epoxy-6α-(3-phenyl-indole-7-carboxamido)morphinan]",Ki,DOR,15 ± 2.71 nM
